The EternaBench riboswitch data

Tested on: MS2 coat protein
Assay: apparent Kd, MS2 coat protein; higher = weaker binding; RNA-MaP array; FMN 200 µM where present
Procedure, shortened: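 Apparent Kd: the median of filtered binding-curve fits from single clusters. Designs were transcribed on Illumina sequencing-chip clusters by stalled E. coli RNA polymerase and titrated with SNAP-549-labelled MS2 coat protein from 0.7 or 1.5 nM, doubling to 3 µM, in 100 mM Tris-HCl pH 7.5, 80 mM KCl, 4 mM MgCl2, BSA, DTT, yeast tRNA and Tween-20. Each series ran without and then with constant ligand, and green signal was normalised to red-channel RNA signal and control-cluster median Fmax.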

[1] = designed as: OFF switch for flavin mononucleotide, no ligand
[2] = ligand present: flavin mononucleotide, designed as: OFF switch for flavin mononucleotide
[3] = designed as: ON switch for flavin mononucleotide, no ligand
[4] = ligand present: flavin mononucleotide, designed as: ON switch for flavin mononucleotide

CGCACUGAUAGAGGAUAUGUUUAACAUGAGGAUCACCCAUGUGUACAAGGAUCAAUAUAUAAGUAACAGAAGGCUAUUAGUGCG
apparent Kd [1]: 13.9 nM | apparent Kd [2]: 13.4 nM

AUACAUGAGGAUCACCCAUGUUACUGGGUCUAUAUAGAACGUAGAAGGAUGUAUUGAAGAAGAUCAUAGGAUAUACUUUAUAGU
apparent Kd [1]: 49.9 nM | apparent Kd [2]: 38.9 nM

GCGGUCAACGUAGGAUAUCUUCAGCCACAGCACAUUGCUGUACAUGAGGAUCACCCAUGUCCUGGAGAGAAGGACGGACGGCAG
apparent Kd [3]: 179 nM | apparent Kd [4]: 35.3 nM

CCGAUGUAAGGAUAUCGUGCAAGUUUCAAAAGAGGCUUGUGCGAGAAGGUACAUGAGGAUCACCCAUGUAGGUU
apparent Kd [1]: 95.4 nM | apparent Kd [2]: 345 nM

GCACUGGAUGUAGGAUAUCAGGACGAUAAGUCCUGAGAAGGACAUGAGGAUCACCCAUGUAAAACUCCACCAGUGCAUAAUAUA
apparent Kd [1]: 13.1 nM | apparent Kd [2]: 17.9 nM

AUGUUACAUGAGGAUCACCCAUGUGAGGAUAUGUGUACCGGUAAAAAAGUGAUUGGCCACAGAAGGCAUUUGGA
apparent Kd [1]: 33.2 nM | apparent Kd [2]: 35.7 nM

AUGCUAGUGUGAGGAUAUCAACAUGAGGAUCACCCAUGUUGGAAGUACCCGACAUGAGGUACGGAUGAGAAGGUACAUUAGCAU
apparent Kd [1]: 15.6 nM | apparent Kd [2]: 25.3 nM

CAUUAAUUCAUUAUAGUUAUUAUACAGGAUAUGUUACAUGAGGAUCACCCAUGUUUUCAUGGUAAACAGAAGGGUAUAUCAAGU
apparent Kd [1]: 124 nM | apparent Kd [2]: 232 nM

AUGCUUUAUGUAGGAUAUGCAUACGGUACGUAUGCAGAAGGACAUGAGGAUCACCCAUGUAUAUUAUUAUUACAUAUCAUACAU
apparent Kd [1]: 26.6 nM | apparent Kd [2]: 377 nM

UUGUUAUAUGUAGGAUAUGCAUAUUGUUGUUAUGCAGAAGGACAUGAGGAUCACCCAUGUAUAUUAUUGUUAUAUAUUGUAUAU
apparent Kd [1]: 25.4 nM | apparent Kd [2]: 34.6 nM

CAGAGGAUGUAAGGAUAUCGUCAGGAUAACUGACGAGAAGGUACAUGAGGAUCACCCAUGUAUAUGAAAGAUAAUAAACCUCUG
apparent Kd [1]: 13.5 nM | apparent Kd [2]: 18.8 nM

ACGGCAGUCAGAGGAUAUGGUUACAUGAGGAUCACCCAUGUCAAGGGUCUAAUUAGGUAUAACUACCAGAAGGCUGAAGGCCUA
apparent Kd [1]: 64.5 nM | apparent Kd [2]: 102 nM

GCCUCAUAGUAGAAGGGACUUUUACAGUAAUGUUUUUAGUGUAAAUAACAUGAGGAUCACCCAUGUCAGGAUAUACUAAGAGGC
apparent Kd [1]: 5.82 nM | apparent Kd [2]: 6.35 nM

CAUUAAUUCAUUAUAGUAAUUAUACAGGAUAUGUAACAUGAGGAUCACCCAUGUAUUCUUGGUUAACAGAAGGGUAUUACAAGU
apparent Kd [1]: 16.5 nM | apparent Kd [2]: 28.4 nM

ACAUGAAAUCGAGGAUAUGCAAAAAAAAAAAAAGCAGAAGGCGAAAAAAAAACUCGAAAAAACAUGAGGAUCACCCAUGUAAAA
apparent Kd [1]: 26.4 nM | apparent Kd [2]: 22.9 nM

CCUCCACAUGAGGAUCACCCAUGUCAGGAUAUCGCGCGCGCGUUUUCGGUCUUUCGCGCGAGAAGGGACGACUG
apparent Kd [1]: 34.4 nM | apparent Kd [2]: 54.5 nM

GCUUGUGUUGAGGAUAUGCGCCGGCUCGCUGGCGCAGAAGGCGGCACAUGAGGAUCACCCAUGUCAGUUCGCGC
apparent Kd [1]: 19 nM | apparent Kd [2]: 157 nM

GAACGUAAAGAGAAGGGCUACUGGUUGAAACCUGCGGCCUCUGGAACAUGAGGAUCACCCAUGUAGCAGGAUAUCUUUGCAUUA
apparent Kd [1]: 146 nM | apparent Kd [2]: 18.9 nM

UUAUGAUAGAUAGGAUAUACAAUGGAUUAAGAAGUAGAAGGAUCAAGUGGGAAAUGAACAUGAGGAUCACCCAUGUAAUAGGUU
apparent Kd [3]: 127 nM | apparent Kd [4]: 83.5 nM

GCGUUGCACGAGAAGGCCAAUACAUGAGGAUCACCCAUGUUAAAAUGUUUUGGAGGAUAUCGAUCAUCUACAAUAAAGCAACGC
apparent Kd [1]: 12.6 nM | apparent Kd [2]: 11.6 nM

AUAAUGUGAGGAUAUCAGUAGUAUUGCUUCGGCAAUACUACUGAGAAGGCACAUGAGGAUCACCCAUGUGAUCA
apparent Kd [1]: 1380 nM | apparent Kd [2]: 32.8 nM
